# Measured values reported in ChEMBL document CHEMBL4840303, “Design, synthesis, biological evaluation and pharmacophore model analysis of novel tetrahydropyrrolo[3,4-c]pyrazol derivatives as potential TRKs inhibitors” (Eur J Med Chem, 2021).
# Tests used:
# [1] = Stability in human liver microsomes assessed as compound remaining in presence of NADPH at 100 uM measured after 60 mins by LC-MS/MS analysis; format: ADME, Microsome; conditions: read-out: Stability
# Summary of the method: (§1)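 Human liver microsomes diluted to 0.59 mg/mL working solution in 100 mM potassium phosphate, prewarmed 10 min at 37 °C; compound added from a 100 µM working solution. NADPH (in 10 mM MgCl2) added to one plate, buffer instead in no-cofactor control. Incubated at 37 °C, quenched at 5, 15, 30, 45, 60 min, centrifuged, analysed by LC-MS/MS.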
# [2] = target: Tyrosine-protein kinase JAK2 (Homo sapiens) (UniProt O60674); experiment: Inhibition of recombinant GST-tagged human JAK2 expressed in baculovirus expression system at 1 uM measured by select screen assay relative to control
# Summary of the method: (§2)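 Single-concentration profiling at 1.0 µM in a 28-kinase SelectScreen panel; percent inhibition reported.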
# [3] = AUC (0 to infinity) in Sprague dawley rat at 1 mg/kg, iv; format: ADME, organism-based; parameters: time infinity, route intravenous, dose 1 mg/kg; conditions: in vivo
# Summary of the method: (§3)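 Blood was collected into heparin tubes at specified time points and centrifuged at once (4 °C, 4000 rpm, 20 min). Plasma levels were quantified by LC-MS/MS. Parameters came from noncompartmental analysis.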
# [4] = AUC (0 to infinity) in Sprague dawley rat at 3 mg/kg, po; format: ADME, organism-based; parameters: time infinity, route oral, dose 3 mg/kg; conditions: in vivo; summary of the method: as §3
# [5] = target: Serine/threonine-protein kinase PAK 1 (Homo sapiens) (UniProt Q13153); experiment: Inhibition of recombinant GST-tagged human full length PAK1 expressed in baculovirus expression system at 1 uM measured by select screen assay relative to control; summary of the method: as §2
# Chain of Serine/threonine-protein kinase PAK 1 (Homo sapiens) (Q13153 whole entry): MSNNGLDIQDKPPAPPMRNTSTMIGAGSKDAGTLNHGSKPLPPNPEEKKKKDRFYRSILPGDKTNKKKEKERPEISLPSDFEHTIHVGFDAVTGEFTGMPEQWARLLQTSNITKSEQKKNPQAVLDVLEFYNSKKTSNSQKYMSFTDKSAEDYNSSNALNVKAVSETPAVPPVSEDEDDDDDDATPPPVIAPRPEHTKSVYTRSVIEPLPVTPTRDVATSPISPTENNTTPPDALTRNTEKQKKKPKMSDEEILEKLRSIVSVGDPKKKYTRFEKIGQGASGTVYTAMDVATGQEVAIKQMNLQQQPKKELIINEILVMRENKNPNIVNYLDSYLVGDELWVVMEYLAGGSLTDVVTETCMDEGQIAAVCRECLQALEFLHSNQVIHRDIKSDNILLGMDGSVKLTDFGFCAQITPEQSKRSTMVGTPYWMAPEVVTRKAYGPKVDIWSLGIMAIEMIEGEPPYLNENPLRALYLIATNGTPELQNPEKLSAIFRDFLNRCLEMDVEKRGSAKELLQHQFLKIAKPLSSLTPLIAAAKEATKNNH
# KM12 [6] = experiment: Cell cycle arrest in human KM12 cells assessed as accumulation of cells at G1 phase at 250 nM measured after 48 hrs by AnnexinV-FITC/PI staining based flowcytometry method relative to control; format: functional
# KM12 [7] = experiment: Cell cycle arrest in human KM12 cells assessed as accumulation of cells at G2 phase at 500 nM measured after 48 hrs by AnnexinV-FITC/PI staining based flowcytometry method relative to control; format: functional
# [8] = Stability in human plasma assessed as compound remaining incubated for 10 mins by LC-MS/MS analysis; format: ADME, cell-free; conditions: read-out: Stability
# Summary of the method: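 Pooled frozen human plasma thawed at 37 °C, centrifuged to remove clots, pH adjusted to 7.4 if required. Spiked to 2 µM final (from 100 µM dosing solution), in duplicate, incubated at 37 °C in a water bath. Sampled at 0, 10, 30, 60 and 120 min, quenched with acetonitrile stop solution containing internal standards, centrifuged, and supernatant analysed by LC-MS/MS for percent remaining.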
# [9] = MRT in Sprague dawley rat at 3 mg/kg, po; format: ADME, organism-based; conditions: in vivo
# Summary of the method: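 Male-unspecified SD rats, n = 3 per group, single i.v. dose 1 mg/kg or oral 3 mg/kg. Blood drawn into heparin tubes at set times, centrifuged at 4 °C, plasma quantified by LC-MS/MS; noncompartmental parameters fitted.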
# [10] = target: High affinity nerve growth factor receptor (Homo sapiens, UniProt P04629); experiment: Inhibition of recombinant His-tagged human TRKA expressed in baculovirus expression system at 1 uM measured by select screen assay relative to control; summary of the method: as §2
# Chain of High affinity nerve growth factor receptor (P04629 33-796 limits assumed): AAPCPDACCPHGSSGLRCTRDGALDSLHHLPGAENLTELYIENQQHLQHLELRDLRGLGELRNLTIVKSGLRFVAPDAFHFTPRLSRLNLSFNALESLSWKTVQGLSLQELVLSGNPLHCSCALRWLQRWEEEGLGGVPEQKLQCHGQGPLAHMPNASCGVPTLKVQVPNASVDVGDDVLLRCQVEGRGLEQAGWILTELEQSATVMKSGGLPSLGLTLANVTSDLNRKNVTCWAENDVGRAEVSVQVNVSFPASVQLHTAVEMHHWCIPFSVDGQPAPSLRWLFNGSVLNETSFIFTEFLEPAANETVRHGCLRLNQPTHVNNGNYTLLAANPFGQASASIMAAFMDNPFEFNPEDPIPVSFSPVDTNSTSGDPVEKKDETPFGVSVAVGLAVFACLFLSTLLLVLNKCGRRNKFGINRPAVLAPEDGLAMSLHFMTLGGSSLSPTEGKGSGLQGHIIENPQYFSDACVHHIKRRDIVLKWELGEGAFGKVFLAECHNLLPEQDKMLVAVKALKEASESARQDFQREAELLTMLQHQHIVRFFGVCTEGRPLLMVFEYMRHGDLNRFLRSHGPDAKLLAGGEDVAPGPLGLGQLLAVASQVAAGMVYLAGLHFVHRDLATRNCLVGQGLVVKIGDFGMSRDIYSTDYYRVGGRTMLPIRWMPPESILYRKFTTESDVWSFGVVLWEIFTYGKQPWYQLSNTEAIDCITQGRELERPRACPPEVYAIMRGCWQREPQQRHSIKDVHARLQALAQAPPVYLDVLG
# [11] = target: Receptor-type tyrosine-protein kinase FLT3 (Homo sapiens) (UniProt P36888); experiment: Inhibition of recombinant His-tagged human FLT3 expressed in baculovirus expression system at 1 uM measured by select screen assay relative to control; summary of the method: as §2
# Chain of Receptor-type tyrosine-protein kinase FLT3 (Homo sapiens) (P36888 whole entry): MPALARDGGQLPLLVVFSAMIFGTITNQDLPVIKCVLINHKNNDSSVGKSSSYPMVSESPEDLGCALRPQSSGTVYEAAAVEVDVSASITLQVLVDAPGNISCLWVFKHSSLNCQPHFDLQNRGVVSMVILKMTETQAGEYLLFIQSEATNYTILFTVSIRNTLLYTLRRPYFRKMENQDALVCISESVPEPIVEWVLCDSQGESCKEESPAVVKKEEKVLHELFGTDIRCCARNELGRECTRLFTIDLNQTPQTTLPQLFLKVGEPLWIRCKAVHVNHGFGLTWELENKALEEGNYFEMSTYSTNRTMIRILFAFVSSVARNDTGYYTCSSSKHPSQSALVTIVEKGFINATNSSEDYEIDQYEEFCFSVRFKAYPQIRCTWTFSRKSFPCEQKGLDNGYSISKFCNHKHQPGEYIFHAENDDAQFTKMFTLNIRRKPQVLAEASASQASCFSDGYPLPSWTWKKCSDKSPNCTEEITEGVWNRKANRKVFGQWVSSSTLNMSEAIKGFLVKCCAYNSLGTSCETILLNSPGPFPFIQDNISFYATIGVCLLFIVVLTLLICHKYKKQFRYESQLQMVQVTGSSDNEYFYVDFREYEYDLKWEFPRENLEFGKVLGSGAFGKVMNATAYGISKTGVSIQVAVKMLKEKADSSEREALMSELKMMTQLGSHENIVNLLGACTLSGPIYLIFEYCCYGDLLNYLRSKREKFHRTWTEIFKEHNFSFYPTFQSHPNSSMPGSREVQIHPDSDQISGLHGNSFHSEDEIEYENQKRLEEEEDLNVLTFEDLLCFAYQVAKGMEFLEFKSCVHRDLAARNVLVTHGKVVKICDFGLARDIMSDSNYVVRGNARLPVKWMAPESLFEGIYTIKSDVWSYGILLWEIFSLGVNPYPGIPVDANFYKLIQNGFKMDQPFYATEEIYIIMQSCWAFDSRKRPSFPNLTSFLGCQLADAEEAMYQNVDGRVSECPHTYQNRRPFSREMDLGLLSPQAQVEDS
# [12] = target: Maternal embryonic leucine zipper kinase (Homo sapiens) (UniProt Q14680); experiment: Inhibition of recombinant GST-tagged human MELK expressed in baculovirus expression system at 1 uM measured by select screen assay relative to control; summary of the method: as §2
# Chain of Maternal embryonic leucine zipper kinase (Homo sapiens) (Q14680 whole entry, looked up): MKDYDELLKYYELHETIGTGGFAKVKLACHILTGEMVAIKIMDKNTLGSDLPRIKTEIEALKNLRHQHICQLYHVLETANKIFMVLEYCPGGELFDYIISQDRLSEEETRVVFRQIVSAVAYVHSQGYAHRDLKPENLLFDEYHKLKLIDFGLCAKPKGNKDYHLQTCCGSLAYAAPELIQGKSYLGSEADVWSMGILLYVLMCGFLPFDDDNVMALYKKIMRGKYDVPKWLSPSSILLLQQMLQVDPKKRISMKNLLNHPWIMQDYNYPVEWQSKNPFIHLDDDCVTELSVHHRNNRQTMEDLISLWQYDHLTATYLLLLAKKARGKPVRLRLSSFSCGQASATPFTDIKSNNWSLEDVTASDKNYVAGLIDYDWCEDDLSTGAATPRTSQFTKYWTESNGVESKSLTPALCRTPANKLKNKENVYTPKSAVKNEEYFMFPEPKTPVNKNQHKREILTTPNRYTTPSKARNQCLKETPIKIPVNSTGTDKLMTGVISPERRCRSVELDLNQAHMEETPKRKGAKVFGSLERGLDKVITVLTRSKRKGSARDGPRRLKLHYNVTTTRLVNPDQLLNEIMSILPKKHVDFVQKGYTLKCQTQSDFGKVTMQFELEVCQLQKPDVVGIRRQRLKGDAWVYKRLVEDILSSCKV
# [13] = target: Serine/threonine-protein kinase PLK4 (Homo sapiens) (UniProt O00444); experiment: Inhibition of recombinant GST-tagged human PLK4 expressed in baculovirus expression system at 1 uM measured by select screen assay relative to control; summary of the method: as §2
# Chain of Serine/threonine-protein kinase PLK4 (Homo sapiens) (O00444 whole entry): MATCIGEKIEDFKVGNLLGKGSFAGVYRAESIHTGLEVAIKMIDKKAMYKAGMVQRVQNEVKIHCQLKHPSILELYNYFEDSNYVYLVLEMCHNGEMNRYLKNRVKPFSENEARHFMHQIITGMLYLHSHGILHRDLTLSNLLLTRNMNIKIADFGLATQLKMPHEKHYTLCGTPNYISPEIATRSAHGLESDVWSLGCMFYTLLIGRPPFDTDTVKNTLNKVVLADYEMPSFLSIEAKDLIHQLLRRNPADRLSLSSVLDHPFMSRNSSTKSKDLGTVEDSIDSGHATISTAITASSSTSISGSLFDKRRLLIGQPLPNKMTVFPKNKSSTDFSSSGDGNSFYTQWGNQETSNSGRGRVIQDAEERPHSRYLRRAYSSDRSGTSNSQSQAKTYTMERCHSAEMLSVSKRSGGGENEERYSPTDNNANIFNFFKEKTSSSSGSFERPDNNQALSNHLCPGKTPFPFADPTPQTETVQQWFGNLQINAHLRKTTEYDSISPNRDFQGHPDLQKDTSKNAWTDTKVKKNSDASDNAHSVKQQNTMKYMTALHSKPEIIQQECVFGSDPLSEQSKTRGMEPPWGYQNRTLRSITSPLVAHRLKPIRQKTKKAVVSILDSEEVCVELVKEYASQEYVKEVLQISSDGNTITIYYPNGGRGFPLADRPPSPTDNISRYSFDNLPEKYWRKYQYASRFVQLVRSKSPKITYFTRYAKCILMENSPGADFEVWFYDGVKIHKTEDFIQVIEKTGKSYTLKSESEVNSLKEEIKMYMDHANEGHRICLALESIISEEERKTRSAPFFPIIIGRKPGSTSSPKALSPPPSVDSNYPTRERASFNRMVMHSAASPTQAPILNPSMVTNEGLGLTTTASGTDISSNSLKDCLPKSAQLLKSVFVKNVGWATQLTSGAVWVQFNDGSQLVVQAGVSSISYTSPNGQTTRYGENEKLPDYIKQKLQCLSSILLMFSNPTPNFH
# A549 = experiment: cells; conditions: Homo sapiens, A549, 72 h
# [14] = target: Serine/threonine-protein kinase mTOR (Homo sapiens) (UniProt P42345); experiment: Inhibition of recombinant GST-tagged human mTOR (1360 to 2549 residues) expressed in baculovirus expression system at 1 uM measured by select screen assay relative to control; summary of the method: as §2
# KM12 [15] = experiment: Induction of apoptosis in human KM12 cells assessed as late apoptotic cells at 62.5 nM measured after 48 hrs by AnnexinV-FITC/PI staining based flowcytometry assay relative to control; format: functional
# Summary of the method: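 They were detached with trypsin, washed twice in PBS, and 10^5 cells were suspended in Annexin V binding buffer. Cells were stained with FITC-Annexin V and PI for 10 min at room temperature in the dark, diluted with PBS and analysed by flow cytometry.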
# KM12 [16] = experiment: Induction of apoptosis in human KM12 cells assessed as viable cells at 250 nM measured after 48 hrs by AnnexinV-FITC/PI staining based flowcytometry assay relative to control; format: functional; conditions: read-out: Activity
# Summary of the method: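 10^5 cells in Annexin V binding buffer stained with FITC-Annexin V and PI for 10 min at room temperature in the dark, diluted with PBS and analysed by flow cytometry (FITC 494/518 nm, PI 535/617 nm).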
# [17] = Stability in human liver microsomes assessed as half life at 100 uM measured after 60 mins by LC-MS/MS analysis; format: ADME, Microsome; conditions: 1 h; summary of the method: as §1
# [18] = Stability in human liver microsomes assessed as compound remaining at 100 uM measured after 60 mins by LC-MS/MS analysis; format: ADME, Microsome; conditions: 1 h; summary of the method: as §1
# KM12 [19] = experiment: Cell cycle arrest in human KM12 cells assessed as accumulation of cells at greater G1 phase at 1000 nM measured after 48 hrs by AnnexinV-FITC/PI staining based flowcytometry method relative to control; format: functional
# [20] = target: Serine/threonine-protein kinase PAK 4 (Homo sapiens) (UniProt O96013); experiment: Inhibition of recombinant GST-tagged human PAK4 (295 to 591 residues) expressed in baculovirus expression system at 1 uM measured by select screen assay relative to control; summary of the method: as §2
# Chain of Serine/threonine-protein kinase PAK 4 (Homo sapiens) (O96013 whole entry, looked up, the tested form may be a part): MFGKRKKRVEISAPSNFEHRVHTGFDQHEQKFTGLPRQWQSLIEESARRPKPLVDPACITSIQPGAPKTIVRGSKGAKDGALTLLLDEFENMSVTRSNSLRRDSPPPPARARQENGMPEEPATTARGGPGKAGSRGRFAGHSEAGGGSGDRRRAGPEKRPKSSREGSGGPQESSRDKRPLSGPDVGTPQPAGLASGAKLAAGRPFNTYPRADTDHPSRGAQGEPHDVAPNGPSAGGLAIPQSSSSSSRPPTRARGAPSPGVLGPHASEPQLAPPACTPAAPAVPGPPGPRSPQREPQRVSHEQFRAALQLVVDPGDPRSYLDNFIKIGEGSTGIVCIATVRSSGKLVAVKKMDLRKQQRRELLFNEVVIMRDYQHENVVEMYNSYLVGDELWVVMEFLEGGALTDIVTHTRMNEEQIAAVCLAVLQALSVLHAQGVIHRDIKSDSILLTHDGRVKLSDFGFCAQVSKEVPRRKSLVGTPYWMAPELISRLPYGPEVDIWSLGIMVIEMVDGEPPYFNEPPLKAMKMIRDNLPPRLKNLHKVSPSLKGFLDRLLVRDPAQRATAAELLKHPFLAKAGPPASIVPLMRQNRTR
# KM12 [21] = experiment: Cell cycle arrest in human KM12 cells assessed as accumulation of cells at G2 phase at 125 nM measured after 48 hrs by AnnexinV-FITC/PI staining based flowcytometry method relative to control; format: functional
# CYP2C19 = CYP2C19 (Homo sapiens, UniProt P33261); experiment: Inhibition of CYP2C19 in human liver microsomes at 10 uM preincubated for 10 mins followed by addition of NADPH and measured after 15 mins by LC-MS/MS analysis; format: ADME; conditions: time 25 min
# Chain of CYP2C19 (P33261 whole entry): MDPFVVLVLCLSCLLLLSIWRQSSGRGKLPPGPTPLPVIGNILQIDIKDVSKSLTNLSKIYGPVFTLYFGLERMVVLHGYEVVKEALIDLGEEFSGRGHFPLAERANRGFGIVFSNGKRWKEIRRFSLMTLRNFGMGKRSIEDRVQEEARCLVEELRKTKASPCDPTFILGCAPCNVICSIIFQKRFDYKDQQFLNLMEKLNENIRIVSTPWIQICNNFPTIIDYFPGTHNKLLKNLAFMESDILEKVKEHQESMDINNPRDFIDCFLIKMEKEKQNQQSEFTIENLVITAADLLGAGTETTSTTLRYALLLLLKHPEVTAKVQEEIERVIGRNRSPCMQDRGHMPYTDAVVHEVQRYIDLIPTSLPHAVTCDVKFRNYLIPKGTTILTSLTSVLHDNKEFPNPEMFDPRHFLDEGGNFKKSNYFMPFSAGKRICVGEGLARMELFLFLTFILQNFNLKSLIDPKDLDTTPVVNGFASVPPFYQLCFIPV
# Summary of the method: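 Pooled human liver microsomes (0.253 mg/mL) with test compound at 10 µM and probe substrates: phenacetin (CYP1A2), diclofenac (CYP2C9), S-mephenytoin (CYP2C19), dextromethorphan (CYP2D6), midazolam (CYP3A4). 10 min preincubation at 37 °C, NADPH-regenerating system added, 15 min at 37 °C. Stopped with cold acetonitrile containing tolbutamide/labetalol internal standards, centrifuged, supernatant read by LC-MS/MS; % inhibition.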
# KM12 [22] = experiment: Cell cycle arrest in human KM12 cells assessed as accumulation of cells at S phase at 250 nM measured after 48 hrs by AnnexinV-FITC/PI staining based flowcytometry method relative to control; format: functional
# [23] = target: NT-3 growth factor receptor (Homo sapiens, UniProt Q16288); experiment: Inhibition of recombinant His-tagged human TRKC expressed in baculovirus expression system at 1 uM measured by select screen assay relative to control; summary of the method: as §2
smiles,measurement,setting,value
CN1CCN(c2ccc(C(=O)Nc3n[nH]c4c3CN(Cc3cc(F)cc(F)c3)C4(C)C)cc2)CC1,"remaining at 1 h, 100 µM",[1],22.4%
same,inhibition,[2],76%
same,AUC(0-inf),[3],2080 ng·h/mL
same,AUC(0-inf),[4],2890 ng·h/mL
same,inhibition,[5],3%
same,Activity,KM12 [6],74%
same,Activity,KM12 [7],8.75%
same,remaining at 10 min,[8],96.8%
same,MRT,[9],3.49 h
same,inhibition,[10],102%
same,inhibition,[11],31%
same,inhibition,[12],22%
same,inhibition,[13],0%
same,IC50,A549,72.3 µM
same,inhibition,[14],1%
same,Activity,KM12 [15],9.89%
same,viability at 0.25 µM,KM12 [16],30.2%
same,t1/2,[17],0.493 h
same,Stability,[18],90.9%
same,Activity,KM12 [19],1.59%
same,inhibition,[20],4%
same,Activity,KM12 [21],11.5%
same,"inhibition at 0.25 h, 10 µM",CYP2C19,11.5%
same,Activity,KM12 [22],8.17%
same,inhibition,[23],99%
